Assay [1] has as its target T1, Kappa-type opioid receptor (Mus musculus, UniProt P33534). Kind of assay: Positive allosteric modulator activity in mouse kappa opioid receptor stably expressed in HEK293 cell membrane assessed as binding affinity of dyn A1-13 to orthosteric binding site incubated with dyn A1-13 alone for 90 mins by radioligand competition binding assay. It is filed as cell membranes. A general note: Displacement assays read how much labelled ligand stays bound in the presence of the test substance.

Assay [2] deals with T1, Kappa-type opioid receptor. Kind of assay: Positive allosteric modulator activity in mouse kappa opioid receptor stably expressed in HEK293 cell membrane assessed as inhibition of forskolin induced cAMP production by measuring dyn A1-13 EC50 incubated with dyn A1-13 alone measured after 30 mins by HTRF assay. Format: functional, cell membranes. A digest of the protocol:
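HEK293 stably expressing mouse KOR (2000 cells/well), pretreated 30 min at 37 °C with T20K (0.03–10 μM) or none, then dyn A1–13 with 10 μM forskolin and 0.5 mM IBMX for 30 min at 37 °C. cAMP by HTRF (665/620 nm) after 1 h at room temperature. Triplicates; normalized to top dyn A1–13 concentration; three-parameter fit, slope 1.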
Background: cAMP levels reflect the balance of adenylyl cyclase and phosphodiesterase activity.

In assay [3] the target is T1, Kappa-type opioid receptor. As to the kind of experiment: Agonist activity at mouse kappa opioid receptor […] assessed as beta-arrestin 2 recruitment using furimazine as a substrate preincubated for 5 mins followed by ligand addition measured for 35 mins by BRET assay. Format: functional, HEK293, Cell membrane. In general terms: Activated receptors often draw arrestin, which recruitment assays turn into a signal.

Assay [4] addresses Kappa-type opioid receptor (Mus musculus) (UniProt P33534). Kind of assay: Positive allosteric modulator activity in mouse kappa opioid receptor stably expressed in HEK293 cell membrane assessed as inhibition of forskolin induced cAMP production by measuring dyn A1-13 Emax incubated with dyn A1-13 alone measured after 30 mins by HTRF assay relative to control. Conditions: filed as positive allosteric modulator, dose 0.03 µM, time 60.0 min. Format: functional, cell membranes. A digest of the protocol:
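Stably transfected mouse KOR HEK293 cells were pretreated with modulator (0.03–10 μM) for 30 min at 37 °C. Dyn A1-13 or U50,488 plus forskolin (10 μM final) with IBMX were then added for a further 30 min at 37 °C. HTRF cAMP read at 665/620 nm. Normalised to the highest orthosteric agonist concentration; unconstrained three-parameter fit, slope 1; n = 4 (7 at 10 μM).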

Structures are written as SMILES.

The Ki is the dissociation constant of the complex between target and ligand, obtained from inhibition or displacement. What is called EC50 is the concentration at which the effect is half-maximal. In general, Emax refers to the size of the effect at its maximum, as opposed to the concentration needed. In the case of `CC[C@H](C)[C@H](NC(=O)[C@H](CCCNC(=N)N)NC(=O)[C@H](CCCNC(=N)N)NC(=O)[C@H](CC(C)C)NC(=O)[C@H](Cc1ccccc1)NC(=O)CNC(=O)CNC(=O)[C@@H](N)Cc1ccc(O)cc1)C(=O)N[C@@H](CCCNC(=N)N)C(=O)N1CCC[C@H]1C(=O)N[C@@H](CCCCN)C(=O)N[C@@H](CC(C)C)C(=O)N[C@@H](CCCCN)C(=O)O` [ANALOG OF DYNORPHIN A], the Ki in assay [1] was determined as 0.3 nM. Further, the values for the EC50 in assay [2] and in assay [3] were 6.7 nM and 159 nM, respectively. Moreover, in assay [4], the Emax was 100%.

These data come from ChEMBL document CHEMBL4831505, “Plant-Derived Cyclotides Modulate κ-Opioid Receptor Signaling” (J Nat Prod, 2021).
